Data set [1] addresses T1, Cathepsin B (Homo sapiens, UniProt P07858). Nature of the data set: Non-competitive inhibition of recombinant human cathepsin B exopeptidase activity assessed as inhibitory constant for enzyme-substrate-inhibitor complex using Abz-Gly-Ile-Val-Arg-Ala-Lys(Dnp)-OH as substrate in presence of pH 5 acetate buffer by fluorescence assay.
Data set [2] addresses T1, Cathepsin B. The data set is described as follows: Non-competitive inhibition of recombinant human cathepsin B exopeptidase activity assessed as inhibitory constant for enzyme-inhibitor complex using Abz-Gly-Ile-Val-Arg-Ala-Lys(Dnp)-OH as substrate in presence of pH 5 acetate buffer by fluorescence assay.
The target of data set [3] is T1, Cathepsin B. Nature of the data set: Mixed inhibition of recombinant human cathepsin B endopeptidase activity assessed as inhibitory constant for enzyme-substrate-inhibitor complex using Z-Arg-Arg-AMC as substrate in presence of pH 6 phosphate buffer by fluorescence assay.
Data set [4] concerns the target T1, Cathepsin B. Nature of the data set: Mixed inhibition of recombinant human cathepsin B endopeptidase activity assessed as inhibitory constant for enzyme-inhibitor complex using Z-Arg-Arg-AMC as substrate in presence of pH 6 phosphate buffer by fluorescence assay.
Data set [5] has as its target T1, Cathepsin B. The data set is described as follows: Mixed inhibition of recombinant human cathepsin B exopeptidase activity assessed as inhibitory constant for enzyme-substrate-inhibitor complex using Abz-Gly-Ile-Val-Arg-Ala-Lys(Dnp)-OH as substrate in presence of pH 5 acetate buffer by fluorescence assay.
In data set [6] the target is T1, Cathepsin B. Nature of the data set: Non-competitive inhibition of recombinant human cathepsin B endopeptidase activity assessed as inhibitory constant for enzyme-substrate-inhibitor complex using Z-Arg-Arg-AMC as substrate in presence of pH 6 phosphate buffer by fluorescence assay.
Data set [7] addresses T1, Cathepsin B. The data set is described as follows: Mixed inhibition of recombinant human cathepsin B exopeptidase activity assessed as inhibitory constant for enzyme-inhibitor complex using Abz-Gly-Ile-Val-Arg-Ala-Lys(Dnp)-OH as substrate in presence of pH 5 acetate buffer by fluorescence assay.
For data set [8], the target named is T1, Cathepsin B. The data set is described as follows: Competitive inhibition of recombinant human cathepsin B endopeptidase activity assessed as inhibitory constant for enzyme-inhibitor complex using Z-Arg-Arg-AMC as substrate in presence of pH 4.5 acetate buffer by fluorescence assay. To be noted: read-out: Ki. In short, it runs like this:
(§1)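 Recombinant cathepsin B endopeptidase activity assayed with the small substrate Z-Arg-Arg-AMC at pH 4.5. Acidic conditions chosen to shift the enzyme toward the closed (exopeptidase) conformation. Ki reported.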

Data set [9] deals with T1, Cathepsin B. The data set is described as follows: Non-competitive inhibition of recombinant human cathepsin B endopeptidase activity assessed as inhibitory constant for enzyme-inhibitor complex using Z-Arg-Arg-AMC as substrate in presence of pH 6 phosphate buffer by fluorescence assay.
The target of data set [10] is T1, Cathepsin B. The data set is described as follows: Inhibition of cathepsin B in human MCF-10A neoT cells assessed as proteolysis of extracellular membrane by measuring decrease in intracellular degradation of DQ-collagen 4 at 50 uM incubated for 2 hrs followed by DQ-collagen addition measured for 2 hrs by propidium iodide staining based flow cytometry relative to control. The class given is cell-based. The gist of the method:
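MCF-10A neoT cells (6 × 10⁴) treated with compound or DMSO. Intracellular DQ-collagen IV degradation measured by flow cytometry, with unlabeled cells as background. Reduction expressed versus DMSO. Mean of n = 3, run in duplicate.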

Data set [11] concerns MCF-10A-neoT. The data set is described as follows: Cytotoxicity against human MCF10AneoT cells assessed as decrease in cell viability after 72 hrs by MTS assay. It counts as cell-based. (In general: Tetrazolium dyes change colour on reduction, which living cells bring about.)
A further data set concerns U-87 MG. The data set is described as follows: Cytotoxicity against human U87MG cells assessed as decrease in cell viability after 72 hrs by MTS assay. It counts as cell-based. To be noted: u-87mg atcc.
Data set [12] has as its target T1, Cathepsin B. Nature of the data set: Inhibition of cathepsin B in human MCF-10A neoT cells assessed as proteolysis of extracellular membrane by measuring decrease in extracellular degradation of DQ-collagen 4 at 5 uM incubated for 6 hrs measured for 2 hrs by fluorescence based spectrofluorimetric assay relative to control. It counts as cell-based. In short, it runs like this:
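MCF-10A neoT cells (5 × 10⁴) incubated with DQ-collagen IV in the presence of compound or DMSO. Extracellular degradation product read by spectrofluorimetry. Mean of n = 3, six replicates per experiment.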

Data set [13] addresses T1, Cathepsin B. The data set is described as follows: Uncompetitive inhibition of recombinant human cathepsin B endopeptidase activity assessed as inhibitory constant for enzyme-substrate-inhibitor complex using Z-Arg-Arg-AMC as substrate in presence of pH 6 phosphate buffer by fluorescence assay.
In data set [14] the test system is MCF-10A-neoT. Nature of the data set: Antiinvasive activity against human MCF10AneoT cells at 5 uM incubated for 1 hr measured every 15 mins for 72 hrs by real time xCELLigence assay relative to control. It counts as functional. The gist of the method:
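MCF-10A neoT cells (3 × 10⁴) seeded on Matrigel-coated (1 mg/mL) upper compartments of CIM-plates. Compound or DMSO (0.05%) added to growth medium in both upper and lower compartments. Invasion followed by impedance (cell index) for 72 h. Slopes (1/h) between 4 and 14 h converted to percentage invasion versus DMSO. Means of n = 2, each run in triplicate.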

Data set [15] concerns the target T1, Cathepsin B. Nature of the data set: Inhibition of recombinant human cathepsin B endopeptidase activity assessed as inhibitory constant for enzyme-inhibitor complex using Z-Arg-Arg-AMC as substrate in presence of pH 4.5 acetate buffer by fluorescence assay. The gist of the method:
as §1

In data set [16] the target is T1, Cathepsin B. Nature of the data set: Uncompetitive inhibition of recombinant human cathepsin B exopeptidase activity assessed as inhibitory constant for enzyme-substrate-inhibitor complex using Abz-Gly-Ile-Val-Arg-Ala-Lys(Dnp)-OH as substrate in presence of pH 5 acetate buffer by fluorescence assay.
In data set [17] the target is T1, Cathepsin B. Nature of the data set: Inhibition of recombinant human cathepsin B endopeptidase activity assessed as inhibitory constant for enzyme-substrate-inhibitor complex using Z-Arg-Arg-AMC as substrate in presence of pH 6 phosphate buffer by fluorescence assay.

This passage reports Ki, inhibition and Activity results from ChEMBL document CHEMBL4219118, “Cathepsin B inhibitors: Further exploration of the nitroxoline core” (Bioorg Med Chem Lett, 2018).

SMILES strings stand for the structures. pKi: −log10 of the molar value. Active and inactive are the calls of the source. The rule behind the calls is not given here.

The pKi is the negative decadic logarithm of the Ki, by convention in mol/L. In the case of `CN(CC#N)C(=O)c1ccc2c([N+](=O)[O-])ccc(O)c2n1`, the pKi at Cathepsin B [1] is 3.69; on Cathepsin B [2] it was 3.69; at Cathepsin B [3] it was 3.58; on Cathepsin B [4] it was 3.99.

Turning to `N#CCNC(=O)c1ccc2c([N+](=O)[O-])cc([N+](=O)[O-])c(O)c2n1`, the pKi on Cathepsin B [5] is 4.47; on Cathepsin B [6] it was 3.80; on Cathepsin B [7] it was 3.70; at Cathepsin B [8] it was 4.54; on Cathepsin B [9] it was 3.80.

For the compound `Nc1ccc2c([N+](=O)[O-])ccc(O)c2n1`, the pKi is 3.48 on Cathepsin B [1], 3.69 at Cathepsin B [6], 3.48 on Cathepsin B [2] and 3.69 on Cathepsin B [9].

Regarding `COCCCOc1cc(-c2ccc([N+](=O)[O-])c3cccnc23)ccc1OC`, the pKi is 4.66 on Cathepsin B [5], 3.49 at Cathepsin B [6], 3.93 at Cathepsin B [7] and 3.49 at Cathepsin B [9].

Consider `O=C(c1cc([N+](=O)[O-])c2cccnc2c1O)N1CCOCC1`, for which the pKi on Cathepsin B [1] is 3.91; on Cathepsin B [6], 3.87; on Cathepsin B [2], 3.91; on Cathepsin B [9], 3.87.

On to `COCCN(CC1CCN(Cc2nc3ccccc3s2)CC1)C(=O)c1cc([N+](=O)[O-])c2cccnc2c1O`, for which the pKi on Cathepsin B [1] is 3.74; at Cathepsin B [2] it was 3.74; at Cathepsin B [3] it was 4.39; on Cathepsin B [4], 3.70.

In the case of `N#CCNC(=O)c1ccc2c([N+](=O)[O-])ccc(O)c2n1`, the pKi at Cathepsin B [1] is 3.72; on Cathepsin B [2], 3.72; at Cathepsin B [3], 3.94; at Cathepsin B [4] it was 3.74.

As to `CN(CC#N)C(=O)c1ccc2c([N+](=O)[O-])cc([N+](=O)[O-])c(O)c2n1`, the pKi on Cathepsin B [5] was 3.96; on Cathepsin B [7] it was 3.59; on Cathepsin B [3] it was 3.91; on Cathepsin B [4] it was 3.47.

As for `N#CCNC(=O)c1cc([N+](=O)[O-])ccc1O`, the pKi was 3.77 at Cathepsin B [1], 3.57 on Cathepsin B [6], 3.77 on Cathepsin B [2] and 3.57 at Cathepsin B [9].

For orientation: inhibition means how much of the control response was suppressed. Consider `CCCNC(=O)[C@H]1O[C@@H]1C(=O)N[C@H](C(=O)N1CCC[C@H]1C(=O)OC)[C@@H](C)CC`, for which the inhibition entry at Cathepsin B [10] was “Active”.

Turning to `N#CCN(Cc1ccccc1)C(=O)c1ccc2c([N+](=O)[O-])cc([N+](=O)[O-])c(O)c2n1`, the Activity entry with MCF-10A-neoT [11] and in the data set on U-87 MG was “Non-Toxic” in each case. In addition, the pKi is 4.46 at Cathepsin B [5], 3.81 at Cathepsin B [7], 3.79 at Cathepsin B [8] and 5.05 on Cathepsin B [13]. Moreover, the inhibition entry on Cathepsin B [10] is “inactive”. The inhibition entry on Cathepsin B [12] is “Active”.

With `O=C(c1cc([N+](=O)[O-])ccc1O)N1CCOCC1`, the pKi on Cathepsin B [1] was 3.75; on Cathepsin B [6], 3.63; on Cathepsin B [2] it was 3.75; at Cathepsin B [9], 3.63.

Consider `CCCNC(=O)[C@H]1O[C@@H]1C(=O)N[C@H](C(=O)N1CCC[C@H]1C(=O)O)[C@@H](C)CC`, for which the inhibition result at Cathepsin B [10] was “inactive”. This compound had an Activity in the data set on MCF-10A-neoT [14] of 40%.

As for `O=C(c1cc([N+](=O)[O-])c2cccnc2c1O)N1CCCCC1`, the pKi was 3.44 at Cathepsin B [1], 3.44 on Cathepsin B [2], 3.77 at Cathepsin B [3] and 3.51 at Cathepsin B [4].

As for `N#CCN(Cc1ccccc1)C(=O)c1cc([N+](=O)[O-])c2cccnc2c1O`, the Activity entry in the data set on MCF-10A-neoT [11] and with U-87 MG was “Non-Toxic” throughout. The pKi at Cathepsin B [5] was 4.49; at Cathepsin B [7] it was 3.73; at Cathepsin B [8], 3.88; on Cathepsin B [3] it was 4.19; at Cathepsin B [4], 3.74. For the same compound, the inhibition on Cathepsin B [10] is under 10%; on Cathepsin B [12], 60%.

For the compound `N#CCN(Cc1ccccc1)C(=O)c1cc([N+](=O)[O-])ccc1O`, the pKi on Cathepsin B [1] is 4.02; on Cathepsin B [6] it was 3.47; on Cathepsin B [2], 4.02; at Cathepsin B [9], 3.47.

In the case of `N#Cc1ccc2c([N+](=O)[O-])ccc(O)c2n1`, the pKi is 3.67 on Cathepsin B [1]; 3.67 at Cathepsin B [2]; 3.91 at Cathepsin B [8]; 4.17 on Cathepsin B [3]; 3.85 on Cathepsin B [4].

With `Cn1cccc1-c1ccc([N+](=O)[O-])c2cccnc12`, the pKi at Cathepsin B [1] is 3.65; on Cathepsin B [6] it was 3.48; at Cathepsin B [2], 3.65; at Cathepsin B [9] it was 3.48.

In the case of `CC(=O)c1ccc(-c2occc2-c2ccc([N+](=O)[O-])c3cccnc23)cc1`, the Ki entry on Cathepsin B [15] and at Cathepsin B [17] was “Not Active” throughout. The pKi at Cathepsin B [16] was 4.96; on Cathepsin B [13] it was 4.34.

Take `N#CC1(NC(=O)c2ccc3c([N+](=O)[O-])ccc(O)c3n2)CC1`: the pKi on Cathepsin B [1] was 3.81; on Cathepsin B [2] it was 3.81; at Cathepsin B [3], 4.18; on Cathepsin B [4], 3.80.

Consider `N#Cc1ccc2c([N+](=O)[O-])cc([N+](=O)[O-])c(O)c2n1`, for which the pKi on Cathepsin B [1] is 3.72; on Cathepsin B [2], 3.72; on Cathepsin B [13] it was 4.41.

In the case of `CN(CC#N)C(=O)c1cc([N+](=O)[O-])c2cccnc2c1O`, the pKi on Cathepsin B [1] was 3.92; on Cathepsin B [6], 3.73; on Cathepsin B [2], 3.92; on Cathepsin B [9], 3.73.

`O=C(O)c1ccc2c([N+](=O)[O-])ccc(O)c2n1`: the pKi was 3.62 at Cathepsin B [1], 3.86 on Cathepsin B [6], 3.62 on Cathepsin B [2] and 3.86 at Cathepsin B [9].

Take `CC1CCN(C(=O)c2cc([N+](=O)[O-])c3cccnc3c2O)CC1`: the pKi on Cathepsin B [1] is 3.79; at Cathepsin B [2] it was 3.79; at Cathepsin B [3], 4.03; at Cathepsin B [4], 3.84.

With `N#CCN(Cc1ccccc1)C(=O)c1ccc2c([N+](=O)[O-])ccc(O)c2n1`, the pKi is 4.74 on Cathepsin B [5], 3.81 at Cathepsin B [7] and 4.47 at Cathepsin B [13].

As for `CC(=O)c1ccc(-c2cc(-c3ccc([N+](=O)[O-])c4cccnc34)c(-c3ccc(C(C)=O)cc3)o2)cc1`, the Ki entry on Cathepsin B [15] and on Cathepsin B [17] was “Not Active” throughout. The pKi was 4.89 at Cathepsin B [16] and 4.41 at Cathepsin B [13].

On to `O=[N+]([O-])c1ccc(O)c(CN2CCOCC2)c1`, for which the negative logarithm of the Ki (pKi) on Cathepsin B [1] was 4.01; at Cathepsin B [6], 3.67; on Cathepsin B [2], 4.01; at Cathepsin B [9] it was 3.67.
